Measurements: ChEMBL document CHEMBL4400565, “Discovery of Irreversible p97 Inhibitors” (J Med Chem, 2019)
Activity calls are given as the source filed them. The calls are words filed in the database; no cut-off is given here. Where a SMILES comes first, the peptide text is derived from it. [ ]: non-standard residue; d: D form. The star is where a group is joined. Nva = CCC[C@H](N)C(=O)O; Cbz = O=C(OCc1ccccc1)*

Key:
[1] = target: T1, Transitional endoplasmic reticulum ATPase (Homo sapiens, UniProt P55072); assay: Inhibition of His-tagged p97 (unknown origin) in presence of ATP and PNP by UV-transparent microplate assay; conditions: read-out: Ki(app)
Target sequence in this assay (P55072 whole entry): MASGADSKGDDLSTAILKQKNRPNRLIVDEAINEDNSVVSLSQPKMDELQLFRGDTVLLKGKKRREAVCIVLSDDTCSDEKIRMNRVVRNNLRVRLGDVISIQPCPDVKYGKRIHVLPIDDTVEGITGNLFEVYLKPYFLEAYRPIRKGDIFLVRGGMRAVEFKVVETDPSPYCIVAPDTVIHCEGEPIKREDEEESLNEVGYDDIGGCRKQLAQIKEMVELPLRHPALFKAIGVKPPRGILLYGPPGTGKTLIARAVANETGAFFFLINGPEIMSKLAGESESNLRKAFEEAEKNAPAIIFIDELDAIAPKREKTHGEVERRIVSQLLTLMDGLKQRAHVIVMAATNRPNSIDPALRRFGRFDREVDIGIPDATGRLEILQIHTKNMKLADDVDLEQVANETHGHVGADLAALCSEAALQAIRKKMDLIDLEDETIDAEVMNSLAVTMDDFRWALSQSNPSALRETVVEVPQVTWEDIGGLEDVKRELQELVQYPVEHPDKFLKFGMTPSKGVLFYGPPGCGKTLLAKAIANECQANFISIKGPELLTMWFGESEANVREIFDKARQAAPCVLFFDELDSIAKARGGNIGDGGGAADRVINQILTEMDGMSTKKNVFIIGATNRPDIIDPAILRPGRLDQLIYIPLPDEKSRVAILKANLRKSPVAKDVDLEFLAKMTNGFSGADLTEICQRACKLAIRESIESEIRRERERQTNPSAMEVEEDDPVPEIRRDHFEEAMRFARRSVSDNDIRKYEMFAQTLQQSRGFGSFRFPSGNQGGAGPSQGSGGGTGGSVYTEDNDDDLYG

[2] = target: T1, Transitional endoplasmic reticulum ATPase; assay: Inhibition of p97 ATPase activity in human HEK293T cells based Ubv-GFP cells assessed as increase Ub-v-GFP accumulation at 2 uM after 4 hrs by Western blot analysis; assay type: cell-based
How it was run: (§1)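 Ub-v-GFP reporter cells (HEK293T-based, 3 × 10⁵) seeded on poly-D-lysine-coated wells and grown overnight. Inhibitor added at 2 μM and kept 4 h at 37 °C (scheme A), or removed after 1 h, cells washed once with PBS, then 3 h in drug-free medium (scheme B). Whole-cell Laemmli extracts immunoblotted for Ub-v-GFP, with anti-p97 as loading control.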
Target sequence in this assay (P55072 2-806 limits assumed): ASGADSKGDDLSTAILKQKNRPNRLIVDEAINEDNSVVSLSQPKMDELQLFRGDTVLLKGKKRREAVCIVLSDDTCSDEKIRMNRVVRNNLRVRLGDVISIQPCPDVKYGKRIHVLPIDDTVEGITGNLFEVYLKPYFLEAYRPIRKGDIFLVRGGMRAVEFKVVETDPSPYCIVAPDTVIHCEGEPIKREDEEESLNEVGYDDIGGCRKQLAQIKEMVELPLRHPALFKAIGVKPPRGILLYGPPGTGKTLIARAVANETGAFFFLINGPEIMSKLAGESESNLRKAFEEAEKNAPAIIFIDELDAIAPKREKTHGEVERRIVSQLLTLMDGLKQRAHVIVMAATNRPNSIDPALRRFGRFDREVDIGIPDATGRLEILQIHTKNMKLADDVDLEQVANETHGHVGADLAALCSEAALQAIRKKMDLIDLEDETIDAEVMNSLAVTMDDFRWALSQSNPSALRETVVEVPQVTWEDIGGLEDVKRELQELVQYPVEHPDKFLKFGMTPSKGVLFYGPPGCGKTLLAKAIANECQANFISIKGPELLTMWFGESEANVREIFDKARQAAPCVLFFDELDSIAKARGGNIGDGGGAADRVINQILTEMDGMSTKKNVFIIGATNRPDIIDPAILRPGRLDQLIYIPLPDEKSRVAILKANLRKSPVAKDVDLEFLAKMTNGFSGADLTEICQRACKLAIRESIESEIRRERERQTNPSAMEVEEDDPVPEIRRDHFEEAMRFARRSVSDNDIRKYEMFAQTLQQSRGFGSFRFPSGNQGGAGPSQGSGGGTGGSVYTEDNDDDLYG

MIA PaCa-2 = assay: Antiproliferative activity against human MIAPaCa2 cells; assay type: functional, cell-based
Proteasome [3] = assay: Inhibition of proteasome in human HEK293T cells stably expressing YFP delSS TCRalpha assessed as reduction in deltaSS TCRalpha-YFP degradation at 2 uM MG132 incubated overnight by Western blot analysis
[4] = target: T1, Transitional endoplasmic reticulum ATPase; assay: Reversible inhibition of p97 in human A373 cells co-expressing US11 and HA-tagged MCH class 1 heavy chain H2A assessed as half life for MHC class 1 heavy chain degradation at 2 uM incubated for 1 hr followed by further incubation in drug-free medium in presence of cycloheximide by Western blot analysis; assay type: cell-based
How it was run: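 They were then moved to inhibitor-free medium containing cycloheximide (50 μg/mL) and sampled at set time points. Lysates were immunoblotted for heavy chain turnover.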
Target sequence in this assay (P55072 2-806 limits assumed): as above

[5] = target: T1, Transitional endoplasmic reticulum ATPase; assay: Inhibition of p97 in human A373 cells co-expressing US11 and HA-tagged MCH class 1 heavy chain H2A assessed as MHC class 1 heavy chain accumulation at 2 uM after 1 hr by Western blot analysis; assay type: cell-based
Target sequence in this assay (P55072 2-806 limits assumed): as above

[6] = target: T1, Transitional endoplasmic reticulum ATPase; assay: Irreversible inhibition of p97 ATPase activity in human HEK293T cells based Ubv-GFP cells assessed as increase Ub-v-GFP accumulation at 2 uM incubated for 4 hrs by Western blot analysis; assay type: cell-based; how it was run: as §1
Target sequence in this assay (P55072 2-806 limits assumed): as above

[7] = GSH reactivity in PBS buffer assessed as GSH adduct formation at 1 uM after presence of GSH by LC-MS/MS analysis; assay type: physicochemical
How it was run: (§2)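 Compound at 1 μM incubated at 37 °C with 5 mM GSH plus a stable internal standard in 0.1 M potassium phosphate, pH 7.4, 10% acetonitrile. Reaction started by GSH addition. GSH conjugate formation checked at the end of incubation.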

[8] = GSH reactivity in PBS buffer assessed as half life at 1 uM after presence of GSH by LC-MS/MS analysis; assay type: physicochemical; conditions: PBS buffer with GSH; how it was run: as §2
Homo sapiens = organism: Homo sapiens; assay: Irreversible inhibition of His-tagged p97 delta N mutant (unknown origin) using PNP as substrate assessed as activity recovered at 780 nM after 2 hrs by dialysis relative to control; design: scale not given: the % may be the effect or the level left
[9] = system: Transitional endoplasmic reticulum ATPase (Homo sapiens), P55072 [UNDEFINED MUTATION]; assay: Irreversible inhibition of His-tagged p97 C552A mutant (unknown origin) using PNP as substrate assessed as activity recovered at 780 nM after 2 hrs by dialysis relative to control; design: scale not given: the % may be the effect or the level left
[10] = target: T1, Transitional endoplasmic reticulum ATPase; assay: Irreversible inhibition of p97 ATPase activity in human HEK293T cells based Ubv-GFP cells assessed as increase Ub-v-GFP accumulation at 2 uM incubated for 1 hr followed by culturing in drug-free medium for additional 3 hrs by Western blot analysis; assay type: cell-based; how it was run: as §1
Target sequence in this assay (P55072 2-806 limits assumed): as above

[11] = target: T1, Transitional endoplasmic reticulum ATPase; assay: Irreversible inhibition of His-tagged p97 (unknown origin) using PNP as substrate assessed as activity recovered at 780 nM after 2 hrs by dialysis relative to control; design: scale not given: the % may be the effect or the level left
Target sequence in this assay (P55072 2-806 limits assumed): as above

[12] = target: T1, Transitional endoplasmic reticulum ATPase; assay: Noncompetitive inhibition of p97 (unknown origin) using increasing concentration of ATP preincubated for 10 mins followed by ATP addition and measured after 2 hrs by UV-based two-step endpoint assay
[13] = target: T1, Transitional endoplasmic reticulum ATPase; assay: Irreversible inhibition of p97 in human A373 cells co-expressing US11 and HA-tagged MCH class 1 heavy chain H2A assessed as MHC class 1 heavy chain degradation at 2 uM incubated for 1 hr followed by further incubation in drug-free medium in presence of cycloheximide by Western blot analysis
Proteasome [14] = assay: Irreversible inhibition of proteasome in human HEK293T cells based Ubv-GFP cells assessed as increase Ub-v-GFP accumulation at 20 uM after 4 hrs by Western blot analysis
How it was run: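 Ub-v-GFP reporter cells (HEK293T-based, stably expressing this short-lived proteasome substrate) seeded at 3 × 10⁵ per well on poly-D-lysine, grown overnight, then exposed to MG132 for 4 h at 37 °C. Whole-cell extracts in Laemmli buffer were run on SDS-PAGE and immunoblotted for Ub-v-GFP, with anti-p97 as loading control.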

Proteasome [15] = assay: Irreversible inhibition of proteasome in human HEK293T cells based Ubv-GFP cells assessed as increase Ub-v-GFP accumulation at 20 uM incubated for 1 hr followed by culturing in drug-free medium for additional 3 hrs by Western blot analysis
Proteasome [16] = assay: Inhibition of proteasome in human HEK293T cells stably expressing YFP delSS TCRalpha assessed as reduction in deltaSS TCRalpha-YFP degradation at 10 uM MG132 incubated overnight by Western blot analysis
Proteasome [17] = assay: Irreversible inhibition of proteasome in human A373 cells co-expressing US11 and HA-tagged MCH class 1 heavy chain H2A assessed as MHC class 1 heavy chain degradation at 20 uM incubated for 1 hr followed by further incubation in drug-free medium in presence of cycloheximide by Western blot analysis
Proteasome [18] = assay: Inhibition of proteasome in human HEK293T cells based Ubv-GFP cells assessed as increase Ub-v-GFP accumulation at 20 uM after 4 hrs by Western blot analysis
[19] = system: Transitional endoplasmic reticulum ATPase (Homo sapiens), P55072 [UNDEFINED MUTATION]; assay: Reversible inhibition of His-tagged p97 C552A mutant (unknown origin) using PNP as substrate assessed as activity recovered at 3200 nM after 2 hrs by dialysis relative to control; design: scale not given: the % may be the effect or the level left
[20] = target: T1, Transitional endoplasmic reticulum ATPase; assay: Reversible inhibition of His-tagged p97 (unknown origin) using PNP as substrate assessed as activity recovered at 3200 nM after 2 hrs by dialysis relative to control; design: scale not given: the % may be the effect or the level left

Transitional endoplasmic reticulum ATPase (Homo sapiens), P55072 [UNDEFINED MUTATION], sequence (P55072 whole entry, looked up, stated change not applied): as the sequence (P55072 whole entry) above

| Compound | Ki [1] [µM] | inhibition [2] | EC50 (MIA PaCa-2) [µM] | also measured |
| --- | --- | --- | --- | --- |
| CCC(=O)Nc1cccc2c1cc(C)n2-c1nc2c(c(NCc3ccccc3)n1)CCCC2 | 0.0208 | Active | 1.01 | – |
| Cc1cc(OCc2nnc(SC3CCCC3)n2-c2cccnc2)ccc1-c1ccc(S(C)(=O)=O)cc1 | – | – | – | inhibition (Proteasome [3]): inactive; T1/2 [4]: < 1 h; inhibition [5]: Active |
| CC#CCNC(=O)c1cccc2c1cc(C)n2-c1nc2c(c(NCc3ccccc3)n1)COCC2 | 0.0424 | Active | 0.524 | inhibition [6]: Active; Activity [7]: Not Active; half-life at 1 µM [8]: > 24 h |
| Cc1cc2c(C(=O)NCC#N)cccc2n1-c1nc2c(c(NCc3ccccc3)n1)CCCC2 | 0.0281 | Active | 0.468 | – |
| CC#CCNC(=O)c1cccc2c1cc(C)n2-c1nc2c(c(NCc3ccccc3)n1)CCCC2 | 0.0373 | Active | 0.723 | inhibition [6]: Active; Activity [7]: Not Active; half-life at 1 µM [8]: > 24 h |
| C#CC(=O)Nc1cccc2c1cc(C)n2-c1nc2c(c(NCc3ccccc3)n1)CCCC2 | 0.0379 | – | 0.131 | – |
| CCCC#CC(=O)Nc1cccc2c1cc(C)n2-c1nc2c(c(NCc3ccccc3)n1)CCCC2 | 0.0269 | Active | 1.57 | – |
| CCCNC(=O)c1cccc2c1cc(C)n2-c1nc2c(c(NCc3ccccc3)n1)CCCC2 | 0.0408 | – | 0.608 | – |
| Cc1cc2c(C(N)=O)cccc2n1-c1nc2c(c(NCc3ccccc3)n1)CCCC2 | 0.0286 | Active | 0.128 | – |
| C#CCNC(=O)c1cccc2c1cc(C)n2-c1nc2c(c(NCc3ccccc3)n1)CCCC2 | 0.0306 | Active | 0.47 | inhibition [6]: Active |
| CC#CC(=O)Nc1cccc2c1cc(C)n2-c1nc2c(c(NCc3ccccc3)n1)COCC2 | 0.0323 | – | 0.6 | – |
| CC#CC(=O)Nc1cccc2c1cc(C)n2-c1nc2c(c(NCc3ccccc3)n1)CCCC2 | 0.0332 | Active | 0.436 | inhibition [6]: Active; Activity (Homo sapiens): 0%; inhibition (Proteasome [3]): inactive; Activity [9]: 6%; inhibition [10]: Active; Activity [11]: 3%; inhibition [12]: Active; inhibition [13]: Active; inhibition [5]: Active |
| CCC[C@@H](C=O)NC(=O)[C@H](CC(C)C)NC(=O)[C@H](CC(C)C)NC(=O)OCc1ccccc1 (Cbz-Leu-Leu-[Nva]-aldehyde) | – | – | – | inhibition (Proteasome [14]): Active; inhibition (Proteasome [15]): Active |
| C#CCCNC(=O)c1cccc2c1cc(C)n2-c1nc2c(c(NCc3ccccc3)n1)CCCC2 | 0.0245 | Active | 1.41 | – |
| CC(C)C[C@@H](C=O)NC(=O)[C@H](CC(C)C)NC(=O)[C@H](CC(C)C)NC(=O)OCc1ccccc1 (Cbz-Leu-Leu-Leu-aldehyde) | – | – | – | inhibition (Proteasome [16]): Active; inhibition (Proteasome [17]): Active; inhibition (Proteasome [18]): Active |
| COc1cccc2c(NCc3ccccc3)nc(-n3c(N)nc4ccccc43)nc12 | – | – | – | Activity [19]: 100%; Activity [20]: 82% |
| CCC#CC(=O)Nc1cccc2c1cc(C)n2-c1nc2c(c(NCc3ccccc3)n1)CCCC2 | 0.043 | Active | 0.463 | – |
| C=CC(=O)Nc1cccc2c1cc(C)n2-c1nc2c(c(NCc3ccccc3)n1)COCC2 | 0.0266 | – | 0.88 | – |
| C#CCNC(=O)c1cccc2c1cc(C)n2-c1nc2c(c(NCc3ccccc3)n1)COCC2 | 0.0186 | Active | 1.08 | inhibition [6]: Active |
| Cc1cc2c(C(=O)NCCC#N)cccc2n1-c1nc2c(c(NCc3ccccc3)n1)CCCC2 | 0.0241 | Active | 0.517 | – |
| C#CC(=O)Nc1cccc2c1cc(C)n2-c1nc2c(c(NCc3ccccc3)n1)COCC2 | 0.0328 | – | 0.0787 | – |
